Experiments:
Escherichia coli = assay: Inhibition constant (Ki) was determined in Escherichia coli; assay type: functional
Summary of the method: (§1)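 E. coli MB 1428 MTX-resistant overproducer DHFR purified to homogeneity by MTX affinity chromatography; spectrophotometric assay at pH 7.2 with 40 μM NADPH and 44 μM dihydrofolate (Km 0.44 μM); enzyme 4 to 5×10^-9 M, titrated with MTX. Rates taken over linear 0.5–2 min (<10% substrate used). I50 = half of control rate; Ki from I50 via Cha equation corrected for enzyme-bound inhibitor.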

Dihydrofolate reductase [1] = target: T1, Dihydrofolate reductase (Escherichia coli, UniProt P0ABQ4); assay: Inhibition of dihydrofolate reductase in Escherichia coli; settings: read-out: I50; summary of the method: as §1
T1 sequence (P0ABQ4 whole entry): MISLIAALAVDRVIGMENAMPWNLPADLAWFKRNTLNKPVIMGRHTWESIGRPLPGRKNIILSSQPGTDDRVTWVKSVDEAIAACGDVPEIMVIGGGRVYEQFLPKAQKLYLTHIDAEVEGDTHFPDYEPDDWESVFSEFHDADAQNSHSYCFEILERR

HuTu80 = assay: Inhibition of growth (cytotoxicity) of HuTu 80 cell line in vitro; assay type: functional, cell-based; settings: Homo sapiens
Summary of the method: (§2)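 About 1 × 10^5 L1210 or HuTu 80 cells in 1 mL of their original medium with inhibitor, 37 °C for 72 h; counted by Coulter counter (10- to 20-fold growth in controls). EC50 = concentration reducing growth 50% versus inhibitor-free controls.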

Lacticaseibacillus casei = assay: Inhibition constant (Ki) was determined in Lactobacillus casei; assay type: functional
L1210 = assay: Inhibition of growth (cytotoxicity) of L1210 cell line in vitro; assay type: functional, cell-based; settings: Mus musculus; summary of the method: as §2
Dihydrofolate reductase [2] = target: Dihydrofolate reductase (Lactobacillus casei, UniProt P00381); assay: Inhibition of dihydrofolate reductase in Lactobacillus casei; design: species or system Lacticaseibacillus casei; settings: read-out: I50
Dihydrofolate reductase (Lactobacillus casei, UniProt P00381), sequence (P00381 whole entry): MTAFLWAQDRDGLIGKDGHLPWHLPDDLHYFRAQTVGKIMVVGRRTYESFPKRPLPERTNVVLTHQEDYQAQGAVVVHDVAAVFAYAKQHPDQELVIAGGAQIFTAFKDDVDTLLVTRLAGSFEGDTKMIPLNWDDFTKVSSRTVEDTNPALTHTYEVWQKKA
Summary of the method: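 L. casei DHFR purified to homogeneity from an MTX-resistant overproducer strain, with enzyme level (4–5 × 10^-9 M) set by MTX titration. […] Rates were taken from the linear 0.5–2 min region. I50 is the concentration halving the rate; Ki is from the Cha equation, correcting for inhibitor depletion.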

Dihydrofolate reductase [3] = target: T2, Dihydrofolate reductase (Homo sapiens, UniProt P00374); assay: Inhibition of dihydrofolate reductase in HeLa cells; assay type: cell-based; settings: read-out: I50
T2 sequence (P00374 whole entry): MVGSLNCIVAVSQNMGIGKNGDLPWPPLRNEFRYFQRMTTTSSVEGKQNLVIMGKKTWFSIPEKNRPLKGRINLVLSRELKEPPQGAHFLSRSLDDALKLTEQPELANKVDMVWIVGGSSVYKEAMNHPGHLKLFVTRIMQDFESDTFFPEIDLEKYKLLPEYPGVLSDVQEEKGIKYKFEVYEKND

`Nc1nc(N)c2nc(CNc3ccc(C(=O)N[C@@H](CCC(=O)O)C(=O)O)cc3)cnc2n1` [AMINOPTERIN] showed a Ki (Escherichia coli) of 0.09 nM, an IC50 (Dihydrofolate reductase [1]) of 11 nM and an EC50 (HuTu80) of 4.7 nM. The Ki (Lacticaseibacillus casei) was 0.11 nM, the EC50 (L1210) was 1.8 nM and the IC50 (Dihydrofolate reductase [2]) was 5 nM.
With `Nc1nc(N)c2nc(CNc3ccc(C(=O)NC(CCC(=O)O)C(=O)O)c(F)c3)cnc2n1` (configuration not stated) the IC50 (Dihydrofolate reductase [3]) was 27 nM, the Ki (Escherichia coli) was 0.08 nM and the IC50 (Dihydrofolate reductase [1]) was 10 nM. It also gave an EC50 (HuTu80) of 4.8 nM, a Ki (Lacticaseibacillus casei) of 0.095 nM and an EC50 (L1210) of 2.3 nM. It also gave an IC50 (Dihydrofolate reductase [2]) of 4.7 nM.
With `Nc1nc(N)c2nc(CNc3ccc(C(=O)NC(CCC(=O)O)C(=O)O)cc3F)cnc2n1` (configuration not stated) the IC50 (Dihydrofolate reductase [3]) was 19 nM, the Ki (Escherichia coli) was 0.03 nM and the IC50 (Dihydrofolate reductase [1]) was 5 nM. The EC50 (HuTu80) was 2.3 nM, the Ki (Lacticaseibacillus casei) was 0.06 nM and the EC50 (L1210) was 1 nM. The IC50 (Dihydrofolate reductase [2]) was 3.5 nM.
Molecule `CN(Cc1cnc2nc(N)nc(N)c2n1)c1ccc(C(=O)N[C@@H](CCC(=O)O)C(=O)O)cc1` [METHOTREXATE] has an EC50 (HuTu80) of 4.5 nM and an EC50 (L1210) of 3.2 nM.

Reference: ChEMBL document CHEMBL1122445, “Novel fluorinated antifolates. Enzyme inhibition and cytotoxicity studies on 2'- and 3'-fluoroaminopterin” (J Med Chem, 1983)
